Data from ChEMBL document CHEMBL3244305, “Analogues of 8-azainosine” (J Med Chem, 1977).
Calls of active or inactive are those of the source. The rule behind the calls is not given here.

Legend:
[1] = Cytotoxicity against human Hep2 cells assessed as growth inhibition; type: functional; conditions: HEp-2, read-out: ED50 (the source's name)
Summary of the method: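 Human epidermoid carcinoma No. 2 (H.Ep. No. 2) cells grown in culture with compound. ED50 is the concentration that holds growth of treated cells to 50% of untreated controls.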

[2] = tested on: HEp-2; test: Resistance ratio of ED50 for adenosine kinase deficient 6-(methylthio)purine ribonucleoside-resistant human Hep2 cells to ED50 for wild type human Hep2 cells; type: functional
Summary of the method: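 ED50 is measured as growth inhibition to 50% of untreated controls in an H.Ep. No. 2 subline resistant to 6-(methylthio)purine ribonucleoside that lacks adenosine kinase. It is divided by the ED50 in the sensitive (wild) H.Ep. No. 2 line.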

[3] = tested on: HEp-2; test: Resistance ratio of ED50 for adenine phosphoribosyltransferase/adenosine kinase deficient 2-fluoro adenine/2-fluoro adenosine-resistant human Hep2 cells to ED50 for wild type human Hep2 cells; type: functional
[4] = tested on: HEp-2; test: Resistance ratio of ED50 for hypoxanthine-guanine phosphoribosyl transferase/adenosine kinase deficient 6-mercaptopurine/6-(methylthio)purine ribonucleoside-resistant human Hep2 cells to ED50 for wild type human Hep2 cells; type: functional
[5] = tested on: L1210; test: Antitumor activity against mouse L1210 cells allografted in ip dosed BD2F1 mouse assessed as increase in life span administered 1 to 9 days measured on day 10 to 12 relative to control; type: functional
[6] = tested on: HEp-2; test: Cytotoxicity against human Hep2 cells assessed as growth inhibition at 50 uM; type: functional, cell-based
[7] = Drug degradation in buffer assessed as formation of 3,6-Dihydro-3-beta-D-ribofuranosyl-7H-1,2,3-triazolo[4,5-d]-pyrimidine-7-thione at pH 7.3 after 6 days by HPLC analysis; type: physicochemical; conditions: pH 7.3, 144 h
Summary of the method: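 Conversion in pH 7.3 buffer, under conditions meant to mirror the cytotoxicity assay, followed by high-pressure liquid chromatography.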

[8] = tested on: L1210; test: Antitumor activity against mouse L1210 cells allografted in BD2F1 mouse assessed as increase in life span at 90 mg/kg, ip administered 1 to 9 days measured on day 10 to 12 relative to control; type: functional; conditions: route intraperitoneal
[9] = tested on: L1210; test: Antitumor activity against mouse L1210 cells allografted in BD2F1 mouse assessed as increase in life span at 60 mg/kg, ip administered 1 to 9 days measured on day 10 to 12 relative to control; type: functional; conditions: route intraperitoneal
[10] = tested on: L1210; test: Antitumor activity against mouse L1210 cells allografted in BD2F1 mouse assessed as increase in life span at 40 mg/kg, ip administered 1 to 9 days measured on day 10 to 12 relative to control; type: functional; conditions: route intraperitoneal

Structure (SMILES) | EC50 [1] [nM] | Ratio ED50 [2] | Ratio ED50 [3] | also measured
CSc1ncnc2c1nnn2[C@@H]1O[C@H](COC(C)=O)[C@@H](OC(C)=O)[C@H]1OC(C)=O | 500 |  |  | 
CSc1ncnc2nn([C@@H]3O[C@H](COC(C)=O)[C@@H](OC(C)=O)[C@H]3OC(C)=O)nc12 | 7000 |  |  | 
Nc1ncnc2c1nnn2[C@@H]1O[C@H](CO)[C@@H](O)[C@H]1O | 800 | 2 | 2 | Ratio ED50 [4]: 60; ILS [5]: 39%
Nc1ncnc2nn([C@@H]3O[C@H](CO)[C@@H](O)[C@H]3O)nc12 | > 70000 |  |  | 
COc1ncnc2c1nnn2[C@@H]1O[C@H](CO)[C@@H](O)[C@H]1O | 300 | 6 | 6 | ILS [5]: 29%
CSc1ncnc2nn([C@@H]3O[C@H](CO)[C@@H](O)[C@H]3O)nc12 | 6000 |  |  | 
OC[C@H]1O[C@@H](n2nnc3c(S)ncnc32)[C@H](O)[C@@H]1O | 1000 | 90 | 40 | 
CSc1ncnc2[nH]nnc12 | > 300000 |  |  | 
CC(C)=CCNc1ncnc2c1nnn2[C@@H]1O[C@H](CO)[C@@H](O)[C@H]1O | < 3000 |  |  | 
CSc1ncnc2c1nnn2[C@@H]1O[C@H](CO)[C@@H](O)[C@H]1O | 20 | 2000 | 3000 | ILS [5]: 23%
CCCCNc1ncnc2c1nnn2[C@@H]1O[C@H](CO)[C@@H](O)[C@H]1O | 300 |  |  | 
CCOc1ncnc2c1nnn2[C@@H]1O[C@H](CO)[C@@H](O)[C@H]1O | 100 | 20 |  | 
Nc1ncnc2snnc12 |  |  |  | growth inhibition (GI) [6]: inactive
CCSc1ncnc2c1nnn2[C@@H]1O[C@H](CO)[C@@H](O)[C@H]1O | 100 |  | 300 | 
OC[C@H]1O[C@@H](Nc2ncnc3snnc23)[C@H](O)[C@@H]1O | 100 |  |  | Stability [7]: Stable; ILS at 90 mg/kg [8]: 36%; ILS at 60 mg/kg [9]: 28%; ILS at 40 mg/kg [10]: 25%
